# Reference: ChEMBL document CHEMBL1123442 (J Med Chem, 1986)
# Assays:
# [1] = tested on: HCT-8; assay: In vitro for cytotoxicity against human colon tumor cells (HCT-8) in culture; format: functional, cell-based
# [2] = tested on: L1210; assay: In vitro for cytotoxicity against murine leukemia cells (L1210); format: functional, cell-based; details: Mus musculus
# [3] = tested on: Lewis lung carcinoma cell line; assay: In vivo for antitumor activity against Lewis lung carcinoma; format: functional, Mus musculus
# Method in brief: (§1)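 Mice inoculated intravenously with 10^6 Lewis lung carcinoma cells, then drug intraperitoneally in 0.1 mL 30% v/v ethanol-water on days 5, 9 and 13. D50 (mg/kg per day for 50% ILS) taken from dose-response graph. ILS at optimal dose versus untreated tumor-bearing controls. Survivors counted at 40 days.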
# [4] = tested on: Lewis lung carcinoma cell line; assay: Evaluated in vivo for antitumor activity against Lewis lung carcinoma; format: functional, Mus musculus; method in brief: as §1
# [5] = tested on: P388; assay: In vivo for antitumor activity against P388 leukemia.; format: functional, Mus musculus
# Method in brief: (§2)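 Mice given 10^6 P388 leukemia cells intraperitoneally, then drug intraperitoneally in 0.1 mL 30% v/v ethanol-water on days 1, 5 and 9. D50 (mg/kg per day giving 50% ILS) read from dose-response graph. ILS at optimal dose versus untreated controls. Long-term survival counted at 30 days.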
# [6] = tested on: P388; assay: In vivo for antitumor activity against P388 leukemia; format: functional, Mus musculus; method in brief: as §2
# [7] = tested on: poly[d(A-T)]; assay: Binding constant relative to amsacrine (Δlog K) for DNA binding by ethidium bromide displacement; details: Bos taurus
# [8] = tested on: Lewis lung carcinoma cell line; assay: Evaluated in vivo for antitumor activity against Lewis lung carcinoma; g denotes ILS of 50% could not be reached at any dose level; format: functional, organism-based; details: Mus musculus; method in brief: as §1
Δlog K [7],SMILES,IC50 [1] [nM],IC50 [2] [nM],ILSmax [3] [%],OD [3] [mg/kg],D50 [4] [mg/kg],OD [5] [mg/kg],D50 [6] [mg/kg],ILSmax [6] [%],D50 [8]
,CNC(=O)c1cccc2c(Nc3ccc(NS(C)(=O)=O)cc3NC)c3cccc(C)c3nc12,353,82,62,30,25,13.3,6,94,
0.46,COc1cc(NS(C)(=O)=O)ccc1Nc1c2ccccc2nc2c(C)cccc12,,,,,,,,,
,CNc1cc(NS(C)(=O)=O)ccc1Nc1c2ccccc2nc2cc(F)ccc12,460,94,79,45,20,45,15,157,
,CNc1cc(NS(C)(=O)=O)ccc1Nc1c2ccc(Cl)cc2nc2c(OC)cccc12,143,120,159,45,13,65,20,236,
,CNc1cc(NS(C)(=O)=O)ccc1Nc1c2ccccc2nc2cc(Cl)ccc12,170,24,98,20,15,30,10,149,
0.49,COc1cc(NS(C)(=O)=O)ccc1Nc1c2ccccc2nc2cc(Cl)ccc12,,,,,,,,,
,CNc1cc(NS(C)(=O)=O)ccc1Nc1c2ccc(C)cc2nc2c(OC)cccc12,70,65,194,20,10,13.3,5.5,122,
-0.22,COc1cc(NS(C)(=O)=O)ccc1Nc1c2ccccc2nc2ccc(C)cc12,,,,,,,,,
0.37,COc1cc(NS(C)(=O)=O)ccc1Nc1c2ccccc2nc2c(OC)cccc12,,,,,,,,,
,CNc1cc(NS(C)(=O)=O)ccc1Nc1c2ccccc2nc2c(C)cccc12,79,53,139,20,8.9,13.3,3,157,
,CNc1cc(NS(C)(=O)=O)ccc1Nc1c2ccc(C)cc2nc2c(C)cccc12,24,19,93,5.9,4.2,5.9,2,92,
6.99,CNc1cc(NS(C)(=O)=O)ccc1Nc1c2ccccc2nc2cc(Br)ccc12,140,38,49,20,,66,5,136,ILS of 50% could not be reached
,CNC(=O)c1ccc2c(Nc3ccc(NS(C)(=O)=O)cc3NC)c3ccccc3nc2c1,> 104,> 1600,,,,65,30,62,
,CNc1cc(NS(C)(=O)=O)ccc1Nc1c2ccc(Cl)cc2nc2c(C)cccc12,73,15,126,30,8,13.3,5,128,
,CNc1cc(NS(C)(=O)=O)ccc1Nc1c2ccccc2nc2cc(OC)ccc12,180,35,75,20,15,8.9,4.5,132,
,CNc1cc(NS(C)(=O)=O)ccc1Nc1c2ccccc2nc2ccccc12,,,,30,,13.3,,,
0.72,COc1cc(NS(C)(=O)=O)ccc1Nc1c2ccccc2nc2cc(Br)ccc12,,,,,,,,,
-0.08,COc1cc(NS(C)(=O)=O)ccc1Nc1c2ccccc2nc2ccc(Cl)cc12,,,,,,,,,
,CNC(=O)c1cccc2c(Nc3ccc(NS(C)(=O)=O)cc3NC)c3ccccc3nc12,1800,56,91,45,6.8,65,30,82,
0.19,COc1cc(NS(C)(=O)=O)ccc1Nc1c2ccccc2nc2c(Cl)cccc12,,,,,,,,,
-0.03,CNC(=O)c1cccc2c(Nc3ccc(NS(C)(=O)=O)cc3OC)c3ccccc3nc12,,,,,,,,,

Δlog K [7],SMILES,IC50 [1] [nM],IC50 [2] [nM],ILSmax [3] [%],OD [3] [mg/kg],D50 [4] [mg/kg],OD [5] [mg/kg],D50 [6] [mg/kg],ILSmax [6] [%],D50 [8]
-0.03,COc1cc(NS(C)(=O)=O)ccc1Nc1c2ccccc2nc2cc(F)ccc12,,,,,,,,,
,COc1cc(NS(C)(=O)=O)ccc1Nc1c2ccccc2nc2ccccc12 [AMSACRINE],,,,,,,,,ILS of 50% could not be reached
,CNc1cc(NS(C)(=O)=O)ccc1Nc1c2cccc(OC)c2nc2c(OC)cccc12,160,130,116,65,30,150,25,14,
-0.08,COc1ccc2[nH]c3ccccc3c(=Nc3ccc(NS(C)(=O)=O)cc3OC)c2c1,,,,,,,,,
,CNc1cc(NS(C)(=O)=O)ccc1Nc1c2ccc(Br)cc2nc2c(OC)cccc12,150,41,111,65,40,65,9,174,
,CNc1cc(NS(C)(=O)=O)ccc1Nc1c2ccccc2nc2c(C)c(C)ccc12,76,43,155,20,10,13.3,7,148,
0.26,COc1ccc2c(Nc3ccc(NS(C)(=O)=O)cc3OC)c3ccccc3nc2c1,,,,,,,,,
,CNc1cc(NS(C)(=O)=O)ccc1Nc1c2ccc(F)cc2nc2c(C)cccc12,150,150,143,45,25,45,6,152,
,CNc1cc(NS(C)(=O)=O)ccc1Nc1c2ccc(F)cc2nc2c(OC)cccc12,370,200,85,65,45,65,20,100,
,CNc1cc(NS(C)(=O)=O)ccc1Nc1c2ccc(OC)cc2nc2c(C)cccc12,29,16,50,4,4,1.8,0.3,166,
6.92,CNC(=O)c1cccc2c(Nc3ccc(NS(C)(=O)=O)cc3NC)c3cccc(OC)c3nc12,> 1000,320,34,65,,65,30,148,ILS of 50% could not be reached
5.89,CNc1cc(NS(C)(=O)=O)ccc1Nc1c2ccccc2nc2ccc(C)cc12,1700,550,200,100,,100,55,8,ILS of 50% could not be reached
6.71,CNc1cc(NS(C)(=O)=O)ccc1Nc1c2ccccc2nc2cc(C)ccc12,59,19,41,8.9,,8.9,3.5,88,ILS of 50% could not be reached
,CNc1cc(NS(C)(=O)=O)ccc1Nc1c2ccccc2nc2c(F)cccc12,690,400,55,65,60,45,20,152,
0.38,COc1cc(NS(C)(=O)=O)ccc1Nc1c2ccccc2nc2cc(C)ccc12,,,,,,,,,
,CNc1cc(NS(C)(=O)=O)ccc1Nc1c2ccccc2nc2c(Cl)cccc12,740,690,59,100,80,100,65,64,
,CNc1cc(NS(C)(=O)=O)ccc1Nc1c2ccccc2nc2c(OC)cccc12,140,130,153,45,19,45,5,170,
,CNC(=O)c1cccc2c(Nc3ccc(NS(C)(=O)=O)cc3OC)c3cccc(C)c3nc12 [ASULACRINE],,,,30,,20,,,
0.78,COc1cc(NS(C)(=O)=O)ccc1Nc1c2ccccc2nc2cc(I)ccc12,,,,,,,,,
,CNc1cc(NS(C)(=O)=O)ccc1Nc1c2cccc(C)c2nc2c(C)cccc12,190,91,125,65,25,45,6,202,
